Activity calls are given as the source filed them.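 The calls were made as follows: active = toxic dose over reversal dose above 10, when toxic dose is under 15 µM; inactive = the rest.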
Test system: Jurkat/DNR viability with daunorubicin, trypan blue, 3 d
Assay: ABCB1-mediated resistance reversal in Jurkat/DNR – cell-based, trypan blue viability, one SAR set, SAR follow-up (AID 2833)
Conditions: for CC50: measured here: toxicity without chemotherapeutic (TD50)
How it was run: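 Material: Daunorubicin-resistant Jurkat/DNR human T-cell line; dosing: test compound series spanning 1–100 µM, three logs; schedule: 3-day compound exposure with daunorubicin; signal: trypan blue exclusion, cell counts by light microscopy; measure: compound level giving 50% viability loss (CR50)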

EC50	SMILES	CC50
12.5 µM (inactive)	CCCCN(C)C1=CC2=CC(=C(C#N)C#N)CCC2CC1 (stereo not given)	15.2 µM
13.3 µM (inactive)	CCOC(=O)c1cccc(NC(=O)c2cnc3ccccc3n2)c1	15 µM
43.8 µM (inactive)	N#Cc1ccc(-c2ccc(OCC(=O)NCCc3ccccc3)cc2)cc1	21.4 µM
1.18 µM	Cc1nc2cc(-c3cccc(F)c3)nn2c(N2CCN(C(=O)c3ccco3)CC2)c1C	> 100 µM
29.4 µM (inactive)	Cc1cc(C)c(C#N)c(SCc2c(F)cccc2[N+](=O)[O-])n1	3.05 µM
8.81 µM (inactive)	CCOC(=O)c1c(NC(=O)CSc2ncccn2)sc2c1CCN(Cc1ccccc1)C2	5.1 µM
14.6 µM (inactive)	O=[N+]([O-])c1ccccc1-c1nc(-c2ccc(Br)o2)no1	14.6 µM
9.9 µM (inactive)	COc1ccc(-c2nn(-c3ccccc3)cc2/C=C/C(=O)N2CCN(c3ccccn3)CC2)cc1	15.2 µM
10.3 µM (inactive)	COC(=O)c1ccc(C(C(=O)NC2CCCCC2)N(Cc2ccccc2)C(=O)Cc2cccs2)cc1 (stereo not given)	8.81 µM
15.2 µM (inactive)	CNc1nc2cc([N+](=O)[O-])c([N+](=O)[O-])cc2nc1NC	6.2 µM
9.67 µM (inactive)	O=[N+]([O-])c1ccc(Nc2nc(Cl)nc(NCCO)n2)cc1	12.8 µM
34.5 µM (inactive)	CC1=NN(c2ccc([N+](=O)[O-])cc2)C(=O)/C1=C/N(C)C	34.5 µM
13.3 µM (inactive)	CCCCn1c(O)c(N=Nc2ccccn2)c2ccccc21	13.3 µM
17.5 µM (inactive)	COc1ccc(/C=N/NC(=O)c2cccnc2)cc1CN1CCN(c2ccc(F)cc2)CC1	24.1 µM
4.72 µM (inactive)	CCN(CC)P(=O)(Nc1cccc(C(F)(F)F)c1)c1ccc(N(C)C)cc1NC(=O)c1ccco1 (stereo not given)	4.54 µM

Source: PubChem BioAssay AID2833 (NMMLSC, 2010)
